Results gathered from unrelated publications.
Protocols differ between the studies behind these lines.
ADRA1D: Alpha-1D adrenergic receptor (ADRA1D, Homo sapiens, UniProt P25100)
TMEM97: Sigma intracellular receptor 2 (TMEM97, Homo sapiens, UniProt Q5BJF2)
Prostate-specific antigen: Prostate-specific antigen (Homo sapiens, UniProt P07288)
CASP7: Caspase-7 (CASP7, Homo sapiens, UniProt P55210)
SIGMAR1: Sigma non-opioid intracellular receptor 1 (SIGMAR1, Cavia porcellus, UniProt Q60492)
ADRA2B: Alpha-2B adrenergic receptor (ADRA2B, Homo sapiens, UniProt P18089)

SMILES | target | assay | setting | Ki
O=C1c2ccccc2CCN1CCCCN1CCN(c2cccc(Cl)c2Cl)CC1 | ADRA1D | ligand displacement, radioligand | – | 78.4 nM
CCCn1nc(C(=O)N2CCCCC2)c2c1CCC(Nc1ccc(N3CCCCC3)cc1)C2 (stereo not shown) | TMEM97 | ligand displacement, radioligand | – | 787 nM
C#CCN(CCCN1CCN(C2CCCCC2)CC1)c1ccc(C(=O)c2ccccc2)cc1 | TMEM97 | ligand displacement, radioligand | cell membranes | 77.7 nM
CCCC[C@H](NC(=O)[C@H](CCC(N)=O)NC(=O)[C@H](CO)NC(=O)[C@H](C)NC(=O)CCCCCN)C(=O)N[C@@H](Cc1ccccc1)B(O)O | Prostate-specific antigen | enzyme activity, inhibitor, fluorescence | pH 7.8 | 310 nM
O=c1c(O)c(-c2ccc(O)cc2)oc2cc(O)cc(O)c12 | CASP7 | enzyme activity, inhibitor, fluorescence | – | > 300000 nM
CN(Cc1ccc(NC(=O)C2=Cc3cc(-c4ccc(OCCCF)cc4)ccc3CCC2)cc1)C1CCOCC1 | SIGMAR1 | ligand displacement, radioligand | – | 1000 nM
O=C(c1ccc(CNCCCN2CCN(C3CCCCC3)CC2)cc1)c1ccc([N+](=O)[O-])cc1 | TMEM97 | ligand displacement, radioligand | cell membranes | 33 nM
CN(Cc1ccc(NC(=O)C2=Cc3cc(-c4ccc(OCCCCCF)cc4)ccc3CCC2)cc1)C1CCOCC1 | SIGMAR1 | ligand displacement, radioligand | – | 320 nM
CCCC[C@H](NC(=O)[C@H](CCCCN)NC(=O)[C@H](CO)NC(=O)[C@H](CO)NC(=O)OCc1ccccc1)C(=O)N[C@@H](CCCBr)B(O)O | Prostate-specific antigen | enzyme activity, inhibitor, fluorescence | pH 7.8 | 24.2 nM
O=c1c(O)c(-c2cc(O)c(O)c(O)c2)oc2cc(O)cc(O)c12 | CASP7 | enzyme activity, inhibitor, fluorescence | – | 65900 nM
CNC(=O)[C@@]12C[C@@H]1[C@@H](n1cnc3c(NC)nc(C#Cc4ccccc4)nc31)[C@H](O)[C@@H]2O | SIGMAR1 | ligand displacement, radioligand | – | 7110 nM
O=C(NCCN1CCCCC1)c1ccc(O)c(Br)c1 | SIGMAR1 | ligand displacement, radioligand | cell membranes | > 10000 nM
CCCC[C@H](NC(=O)[C@H](CCC(N)=O)NC(=O)[C@H](CO)NC(=O)C[C@@H](Cc1ccc2ccccc2c1)NC(=O)CCCCCN)C(=O)N[C@@H](CCCBr)B(O)O | Prostate-specific antigen | enzyme activity, inhibitor, fluorescence | pH 7.8 | 102 nM
CCCn1nc(C(=O)N2CCCCC2)c2c1CCC(NCCCNC)C2 (stereo not shown) | TMEM97 | ligand displacement, radioligand | – | 1990 nM
O=C(NCCN1CCCCC1)c1ccc(OCCCF)c(Br)c1 | SIGMAR1 | ligand displacement, radioligand | cell membranes | 23.3 nM
Cc1cc(Oc2nccc3c2ccn3C)ccc1-c1c(C)c(=O)[nH]c(=O)n1C | Muscarinic acetylcholine receptor M3 (CHRM3, Homo sapiens, UniProt P20309) | ligand displacement, radioligand | – | 4200 nM

SMILES | target | assay | setting | Ki
C[C@@H]1O[C@H](CNS(=O)(=O)c2ccc(CCn3cc(CN4CCN(c5cc6c(cc5F)c(=O)c(C(=O)O)cn6C5CC5)CC4)nn3)s2)[C@@H](O)[C@H](O)[C@@H]1O | Fucose-binding lectin PA-IIL (lecB, Pseudomonas aeruginosa, UniProt Q9HYN5) | ligand displacement, FP | – | 820 nM
CCCC[C@H](NC(=O)[C@H](CCC(N)=O)NC(=O)[C@H](CO)NC(=O)CCCCCN)C(=O)N[C@@H](CCCBr)B(O)O | Prostate-specific antigen | enzyme activity, inhibitor, fluorescence | pH 7.8 | 302 nM
O[C@@H]1[C@H](O)[C@@H]2C[C@@H]2[C@H]1n1cnc2c(NCc3cccc(Cl)c3)nc(C#Cc3ccccc3)nc21 | SIGMAR1 | ligand displacement, radioligand | – | 7660 nM
O=C1c2ccccc2CCN1CCCCN1CCN(c2ccccn2)CC1 | ADRA1D | ligand displacement, radioligand | – | 467 nM
CCCCN1CCC(COC(=O)c2ccc(N)c(OCF)c2)CC1 | ADRA1D | cell-free assay, radioligand | – | > 10000 nM
O=C(c1ccc(CNCCCN2CCN(c3ccc(F)cc3)CC2)cc1)c1ccc([N+](=O)[O-])cc1 | TMEM97 | ligand displacement, radioligand | cell membranes | 34 nM
CCCC[C@H](NC(=O)[C@H](CCC(N)=O)NC(=O)[C@H](CO)NC(=O)C[C@@H](Cc1ccc2ccccc2c1)NC(=O)CCCCCN)C(=O)N[C@@H](Cc1ccccc1)B(O)O | Prostate-specific antigen | enzyme activity, inhibitor, fluorescence | pH 7.8 | 229 nM
Nc1ccnc2ccccc12 | ADRA2B | ligand displacement, radioligand | cell membranes | 53800 nM
C#CCNCCCN1CCN(CCCNC(=O)c2ccc(C(=O)c3ccc([N+](=O)[O-])cc3)cc2)CC1 | TMEM97 | ligand displacement, radioligand | cell membranes | 60.1 nM
CCCC[C@H](NC(=O)[C@H](CCC(N)=O)NC(=O)[C@H](CO)NC(=O)CCCCCN)C(=O)N[C@@H](Cc1ccccc1)B(O)O | Prostate-specific antigen | enzyme activity, inhibitor, fluorescence | pH 7.8 | 22 nM
COc1ccccc1N1CCN(CCCCN2CCc3ccccc3C2=O)CC1 | ADRA1D | ligand displacement, radioligand | – | 14.2 nM
CCCC[C@H](NC(=O)[C@H](CCC(N)=O)NC(=O)[C@H](CO)NC(=O)[C@H](C)NC(=O)CCCCCN)C(=O)N[C@@H](CCCBr)B(O)O | Prostate-specific antigen | enzyme activity, inhibitor, fluorescence | pH 7.8 | 52.1 nM
CCCNc1nc2ccccc2n1Cc1ccc(Cl)cc1 | ADRA2B | ligand displacement, radioligand | – | 677 nM
O=C(CN(CCCCI)CCCN1CCN(C2CCCCC2)CC1)Nc1ccc(C(=O)c2ccccc2)cc1 | TMEM97 | ligand displacement, radioligand | cell membranes | 45 nM
OCCCN1CC[C@@H]2C[C@H]1c1cc(-c3ccc(C(F)(F)F)cc3)ccc12 | TMEM97 | ligand displacement, radioligand | – | 17 nM
